Experimental data from different studies.
Lines come from different studies, so protocols differ.
Target: Tyrosine-protein kinase SYK (SYK, Homo sapiens, UniProt P43405)

The remaining binding of `COc1ncccc1-c1cnn2ccc(N3CCN(C(=O)OC(C)C)CC3)nc12` is reported as 100% (binding; competition with immobilised ligand; 1 µM).
With `N#CC1(c2ccccn2)CCN(Cc2cc(C(=O)O)c(=O)n3ccccc23)CC1` the remaining binding was 92% (cell-free assay; competition with immobilised ligand; 1 µM).
The remaining binding of `Nc1ncc(-c2nc(N3CCOCC3)nc(N3CCOCC3)n2)c(C(F)F)n1` is reported as 61% (binding; competition with immobilised ligand; 10 µM).
For `Cn1cc(-c2cc(F)cc(N3CCn4c(cc5c4CCCC5)C3=O)c2CO)cc(Nc2ccc(N3CCN(C4COC4)CC3)cn2)c1=O`, the inhibition was 12% (enzyme activity; inhibitor; 0.1 µM).
`C#Cc1n[nH]c2c(-c3cn([C@@H](C)c4ccccn4)c(=O)[nH]c3=O)cc(F)cc12` has an inhibition of 3.3% (enzyme activity; inhibitor; 0.1 µM).
The remaining signal of `O=c1[nH]c2ccccc2n1C1CCN(Cc2ccc(-c3[nH]c4cc5ncnc5cc4nc3-c3ccccc3)cc2)CC1` is reported as 97.9% (cell-free assay; 0.5 µM).
`Cn1cncc1[C@@](O)(COc1ccc(C#N)cc1-c1ccc(OC(F)(F)F)cc1)c1ccc(C#N)cc1` gave a remaining binding of 100% (cell-free assay; competition with immobilised ligand; 1 µM).
The inhibition of `Cn1cc(-c2cccc(N3CCc4c(sc5c4CC(C)(C)C5)C3=O)c2CO)cc(Nc2ccncn2)c1=O` is reported as 0% (enzyme activity; inhibitor; 1 µM).
With `Cc1nn(C)cc1-c1nc2c(N3CCN(Cc4ccc(Cl)cc4)CC3)c(Cl)cnc2[nH]1` the remaining binding was 100% (binding; competition with immobilised ligand; 1 µM).
